Compound activity as filed in PubChem BioAssay.
PLAP activator = PLAP enzyme activators, biochemical, luminescence, HTS; purified PLAP enzyme, luminescent substrate read-out; hits give high values; activation fold at 20 µM; AID 696, 2007; hit rate 1.2% among 96,000; in the data active means activation fold above about 2
Target sequence (P05187 whole entry, looked up): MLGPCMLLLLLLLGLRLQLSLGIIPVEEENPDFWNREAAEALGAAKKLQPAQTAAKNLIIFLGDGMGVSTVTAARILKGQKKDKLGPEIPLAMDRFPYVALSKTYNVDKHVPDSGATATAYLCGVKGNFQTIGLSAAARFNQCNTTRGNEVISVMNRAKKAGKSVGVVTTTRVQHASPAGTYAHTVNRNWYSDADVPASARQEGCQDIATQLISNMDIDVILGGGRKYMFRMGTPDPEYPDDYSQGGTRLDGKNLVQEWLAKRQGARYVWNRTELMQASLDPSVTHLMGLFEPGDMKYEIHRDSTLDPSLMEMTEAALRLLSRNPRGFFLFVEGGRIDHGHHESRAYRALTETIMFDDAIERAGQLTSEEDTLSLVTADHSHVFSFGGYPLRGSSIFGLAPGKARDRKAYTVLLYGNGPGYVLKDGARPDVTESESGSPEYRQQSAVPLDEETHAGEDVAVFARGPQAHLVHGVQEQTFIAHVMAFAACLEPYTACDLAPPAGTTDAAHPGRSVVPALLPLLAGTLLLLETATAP
tolC growth inh = growth inhibitors of E. coli tolC mutant, primary screen, strain BW25113 ΔtolC::kan, 384-well; growth inhibition, % at 10 µM (by protocol); OD615; hit rate 2.2% among 65,000;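 active means growth inhibition at or above a cutoff equal to the mean over every tested compound plus 3 SD, cut at about 60% in these data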;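 further: growth measured after 20 h incubation at 37 °C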
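Material: E. coli BW25113 ΔtolC::kan, tolC deletion mutant strain. Measure: percent growth inhibition. Schedule: 37 °C, 20 h exposure. Doses: single-point testing at 10 µM. Signal: A615 absorbance measurement. Buffer or medium: kanamycin-containing LB broth (50 µg/mL).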
HePTP inhibitor = inhibitors of human HePTP phosphatase, primary screen, biochemical, absorbance, leukemia target; hit rate 0.64% among 110,000; recombinant HePTP phosphatase activity, OD absorbance; inhibition, % at 20 µM; Tyrosine-protein phosphatase non-receptor type 7 (Homo sapiens), P35236; in the data active means inhibition above about 50%;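 further: plate controls were vehicle for no effect and reference inhibitor for full effect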
PostGolgi ctrl = growth inhibition of yeast control strain, primary screen, counter-screen for post-Golgi transport modulator project. efflux-deficient yeast background strain, growth absorbance A615, 16 h. inhibition, % at 10 µM. hit rate 5% among 98,000. AID 738, 2007
PostGolgi yeast = phenotypic screen on post-Golgi transport, primary screen; post-Golgi transport phenotypic cell assay; inhibition, % at 10 µM; hit rate 0.9% among 98,000; AID 739, 2007;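 further: yeast cells grown in 1536-well plates; yeast grown about 18 h at 30C before absorbance read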
E coli WT exp = growth inhibitors of wild-type E. coli, primary screen, strain BW25113, expanded library, OD600; OD600 absorbance; growth inhibition, % at 100 µM; hit rate 0.15% among 98,000;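 active means growth inhibition above about 50% at one test dose, limit read from the data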;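 further: growth measured after 20 h incubation at 37 °C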
Numbers without * were called inactive; . = not tested or not shown. An excerpt weighted towards active compounds, which were near 5.4% of everything screened. Unless noted, no stated cut-off is given here; in the data, active means inhibition above about 30%; inactive means the rest.

SMILES	PLAP activator	tolC growth inh	HePTP inhibitor	PostGolgi ctrl	PostGolgi yeast	E coli WT exp
Cc1cc(N2CCN(c3cccc(C(F)(F)F)c3)CC2)n2ncnc2n1	1	-9	-1	17	1	2
CCOc1ccccc1N1CCN(C(=O)c2cc(C)oc2C)CC1	1.6	-2	7	2	5	2
Cc1cccc(N2CCN(c3nc4ccccc4n4cnnc34)CC2)c1C	1.3	20	6	37*	0	2
CN(C)CCNc1c2c(c(C#N)c3nc4ccccc4n13)CCCC2	1.4	-17	10	1	13	4
Cc1ccc(-c2nnc3ccc4ccccc4n23)cc1	.	.	6	.	.	.
Cc1cc(C)c2[nH]c(O)c(N=NC(=O)/C(=C\c3ccc([N+](=O)[O-])cc3)NC(=O)c3ccccc3)c2c1	.	.	30	.	.	.
COc1ccc(C(=O)Nc2c(C)ccc3nsnc23)cc1Br	.	.	8	.	.	.
CCOC(=O)c1ccc2c(c1)n(CC)c(/C=C/Nc1ccccc1)[n+]2CC	0.7	.	.	32*	-17	2
CC1=CC(C)C(COC(=O)Nc2ccccc2)C(C)C1 (stereo not given)	.	.	-6	.	.	.
COC(=O)c1ccc(NC(=O)c2cn(-c3ccccc3)nc2-c2ccncc2)cc1	1.1	.	.	32*	72*	-12
c1cc(CSc2nc3ccccc3o2)nc(CSc2nc3ccccc3o2)c1	.	.	3	.	.	.
CCOP(=O)(OCC)c1nc2c(C)cccc2c(Nc2ccccc2C)c1Cl	.	.	0	.	.	.
CCCOc1ccc2oc(=O)c3c(c2c1)CCCN3C(=O)CN1CCN(C(=O)c2ccco2)CC1	.	1	2	14	-4	6
COc1cccc2c1OC[C@@H](CO)[C@H]2N(C)C(=O)Nc1ccccc1	1	.	.	25	3	1
CCOc1ccc(N(CC(=O)Nc2cccc(Cl)c2)S(=O)(=O)c2c(C)noc2C)cc1	1.3	73*	-8	45*	7	3
O=C(CCN1C(=O)c2ccccc2C1=O)Nc1cccc(Cl)c1	.	.	2	.	.	.
O=C(Nc1ccccc1F)c1ccc(CSc2ccc(Cl)cc2)cc1	.	.	2	.	.	.
c1csc(CNCCCN2CCOCC2)c1	1.1	.	.	31*	-3	-5
O=C(Cn1c2c(c(-c3ccccc3)cc1=O)CCCC2)N1CCCCCC1	.	100*	2	.	.	.
CCOC(=O)CSc1nc2cc(C(=O)NCc3ccco3)ccc2c(=O)n1C1CCCCC1	0.9	-3	10	45*	-7	0
Cc1sc2nc(C3CC3)nc(SCC(=O)N3CCc4ccccc4C3)c2c1C	1.5	.	.	37*	14	-5
O=C(Nc1nc(-c2ccccc2)cs1)NC1CCCCC1	0.9	.	.	50*	-2	-1
CCCCN1CC(O)=C(c2nc3ccccc3[nH]2)C1=N	1.2	1	4	30*	4	2
O=C(Nc1ncccc1O)c1cccc(S(=O)(=O)N2CCc3ccccc32)c1	2.5*	16	7	34*	-5	-4
CCOc1ccc(NC(=O)c2cccc3c2C(=O)N(Cc2cccnc2)C3)cc1	1.1	20	10	32*	-4	-5
SMILES	PLAP activator	tolC growth inh	HePTP inhibitor	PostGolgi ctrl	PostGolgi yeast	E coli WT exp
Cc1ccc(-c2nn(-c3ccccc3)cc2C2SCC(=O)N2Cc2ccccc2)o1 (stereo not given)	1.4	42	1	58*	2	-23
CCOc1ccc(NC(=S)NCCc2ccc(S(N)(=O)=O)cc2)cc1	.	.	-2	.	.	.
COc1cc2c(cc1NC(=O)CSc1nnc(Cc3cccs3)n1C)oc1ccccc12	1.8	50	6	35*	-9	-4
Cc1ccc(S(=O)(=O)n2cc(-c3ccccc3)c(N)n2)cc1	0.6	.	.	25	25	-8
O=[N+]([O-])c1ccc(Cl)c(S(=O)(=O)NCc2ccccn2)c1	.	.	4	.	.	.
O=C(/C=C/c1ccccc1)Nc1ccc(-c2nc3ccccc3o2)c(O)c1	.	.	18	.	.	.
Cn1c(NC(=O)c2cccs2)cc(=O)n(C)c1=O	0.9	-4	5	3	-15	-3
CN(C)c1nc(OCCOC(=O)Nc2ccc(Cl)cc2Cl)nc(N(C)C)n1	1.3	-1	6	34*	4	-1
c1ccc(Cn2nnnc2C(c2ccncc2)N2CCOCC2)cc1 (stereo not given)	0.9	-7	-3	-2	6	-3
O=C(COc1ccc(Cl)cc1)N1CCCCC1	0.8	.	.	13	1	5
Cc1ccc(CNC(=O)c2cc3c(-c4ccc(Cl)cc4)nn(C)c3s2)o1	1.5	16	7	53*	-7	-8
COCCCn1c(-c2ccc(Cl)cc2)n[nH]c1=S	1.8	.	.	9	6	0
O=c1[nH]nc(Cc2ccc(Cl)cc2Cl)c2ccccc12	1.1	.	.	47*	18	-10
COc1ccc(N2C(=O)/C(=C/c3ccc(I)o3)SC2=S)cc1	.	.	15	.	.	.
CC(C)c1ccc(/C=C(\NC(=O)c2ccccc2)C(=O)NCc2ccco2)cc1	.	.	8	.	.	.
O=C(O)C1Nc2ccc([N+](=O)[O-])cc2C2C=CCC12 (stereo not given)	.	.	104*	.	.	.
O=C1C(C=NCc2cccnc2)=C(O)c2ccccc21	1.1	-7	8	40*	-8	2
CCOC(=O)C(=CNc1cccc(Br)c1)C(=O)OCC	.	.	3	.	.	.
COc1ccc(N=C(NOC(C)=O)c2ccc(Cl)cc2)c(OC)c1	.	.	14	.	.	.
CC1=NN(c2ccccc2)C(=O)/C1=C/c1cc2cc(C)ccc2nc1N1CCCCC1	1	.	.	48*	0	-16
O=C(CSc1nnc(CNc2cccc(Cl)c2)o1)OC1CCCCC1	1.1	.	.	31*	25	2
O=C1c2cccc3c([N+](=O)[O-])ccc(c23)C(=O)N1c1ccc(Cl)cn1	0.7	.	.	19	68*	16
CCCCOC(=O)C(C#N)c1nc2ccccc2nc1N1CCOCC1 (stereo not given)	1.3	14	3	37*	0	3
O=C(Nc1nc(N2C(=O)c3ccccc3C2=O)n(-c2ccccc2)n1)c1ccc(Cl)cc1	1.9	.	.	35*	2	-5
CN(C)S(=O)(=O)c1cccc(NC(=S)Nc2cc(Cl)cc(Cl)c2)c1	1.5	.	.	84*	97*	31
SMILES	PLAP activator	tolC growth inh	HePTP inhibitor	PostGolgi ctrl	PostGolgi yeast	E coli WT exp
CCOc1ccc(C=C2C(=O)N(C)C(=O)N(C)C2=O)cc1Cl	.	.	5	.	.	.
CC(C)c1ccc(C2OC3(C(=O)c4ccccc4C3=O)C3C(=O)N(c4ccc(Cl)c(Cl)c4)C(=O)C23)cc1 (stereo not given)	.	.	-11	.	.	.
O=c1c2c3c(sc2ncn1/N=C/c1cc([N+](=O)[O-])ccc1O)CCCC3	.	.	2	.	.	.
CC(NC(=O)CSc1nnc(COc2ccccc2)o1)c1ccccc1 (stereo not given)	0.8	-3	5	2	-1	3
COc1cc(NC(=O)c2cccc(Cl)c2)ccc1NC(=O)c1ccco1	.	.	0	.	.	.
Cc1c(NS(=O)(=O)c2cccc(C(=O)NCc3ccc(Cl)cc3)c2)c(=O)n(-c2ccccc2)n1C	1.3	.	.	31*	10	-2
CC1=C(C#N)C(=O)NC(C)(C)C1	0.9	-11	4	37*	1	-1
